The test system of data set [1] is membrane of P. aeruginosa. To be noted: inducing increased virulence; ref [14]; cited from earlier work.
Data set [2] deals with T1, P. aeruginosa AmiC (Pseudomonas aeruginosa, UniProt P27017). The settings on record: ref [36]; cited from earlier work.
Data set [3] deals with P. aeruginosa PA14. In words: Biofilm formation under dynamic conditions, P. aeruginosa PA14 wild type. Format: cell-based, Pseudomonas aeruginosa. The settings on record: 24 h.
In data set [4] the test system is ami operon of P. aeruginosa. The data set is described as follows: qRT-PCR of ami operon mRNA. The settings on record: BNP 10^−6 M; data not shown. The class given is cell-based, Pseudomonas aeruginosa. In general terms: In qPCR the cycle at which signal appears reflects the starting amount.
Data set [5] has as its target T1, P. aeruginosa AmiC. In words: Microscale thermophoresis binding to recombinant AmiC. The settings on record: for affinity for / interaction with AmiC, in words: MST, pH 7.5, 25°C. A digest of the protocol: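 His-tagged codon-optimised AmiC expressed in E. coli Rosetta2(DE3), purified by IMAC and gel filtration, RED-NHS labelled or unlabelled depending on ligand. AmiC at 50 nM final, mixed with 1:1 serial ligand dilutions in 50 mM Tris-HCl pH 7.5, 150 mM NaCl, 10 mM MgCl2, 0.05% Tween 20. After 5 min incubation, read at 25°C (laser 5/30/5 s); three independent pipettings; KD fitted by mass-action equation.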
Background: In MST a laser heats a spot of the sample, and binding alters the fluorescence response.

The subject of data set [6] is PA14 ΔamiC strain. The data set is described as follows: Biofilm formation under dynamic conditions, PA14 ΔamiC strain. The class given is cell-based, Pseudomonas aeruginosa. The settings on record: BNP 10^−7 M, 24 h, P < 0.05, eight samples from three experiments.
The subject of data set [7] is P. aeruginosa cAMP. To be noted: ref [17]; cited from earlier work.
Data set [8] has as its system Caenorhabditis elegans. To be noted: ref [16]; cited from earlier work.
Data set [9] has as its system NPR-C receptor. To be noted: mammalian cells; ref [25]; cited from earlier work.
For data set [10], the system named is NPR-A receptor. To be noted: mammalian cells; ref [25]; cited from earlier work.
Data set [11] deals with P. aeruginosa MPAO1. In words: Biofilm formation under static conditions, P. aeruginosa MPAO1. The class given is cell-based, Pseudomonas aeruginosa. To be noted: isatin 10^−5 M alone, 24 h. In short, it runs like this:
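Uses a GFP-plasmid (pSMC2.1) strain; overnight preculture at 37°C diluted into LB with 400 µg/ml kanamycin. Test compound added at 2 h of subculture from DMSO/water (5/95) stock, final DMSO under 0.2%, DMSO-matched controls. After 3 h more, cells pelleted, resuspended in 0.9% NaCl at OD600 0.1, 2 h static attachment on glass slides, then LB 24 h static at 37°C. PBS-rinsed, heat fixed, CLSM/COMSTAT.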

For data set [12] the following is noted: endogenous, usual order; ref [52]; cited from earlier work.

The source of these data is PMC4550695 (mBio, 2015).

A word on the Kd: it is the constant that tells how readily two partners part at equilibrium.

T1 sequence (P27017 whole entry): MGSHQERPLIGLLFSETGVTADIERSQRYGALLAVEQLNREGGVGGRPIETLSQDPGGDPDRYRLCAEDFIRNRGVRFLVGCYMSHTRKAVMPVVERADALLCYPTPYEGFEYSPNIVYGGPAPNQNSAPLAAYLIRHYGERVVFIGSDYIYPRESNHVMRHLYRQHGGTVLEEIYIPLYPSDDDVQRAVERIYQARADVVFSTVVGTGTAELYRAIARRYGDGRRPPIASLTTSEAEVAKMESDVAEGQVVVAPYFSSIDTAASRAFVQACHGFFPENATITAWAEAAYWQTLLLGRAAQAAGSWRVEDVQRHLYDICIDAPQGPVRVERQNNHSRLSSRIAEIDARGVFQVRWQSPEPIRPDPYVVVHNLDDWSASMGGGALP

With dynorphin, the “crossing of the membrane of P. aeruginosa” value in data set [1] is listed as “able to freely cross the membrane”.
For `CC(N)=O` [acetamide], in [2], the “effect of acetamide on ami operon transcription via AmiC” value is recorded as “triggering the transcription of the whole ami operon”.
Consider brain natriuretic peptide [BNP], for which, in [3] (10^−6 M, PA14, dynamic (flow cell), LB, 37°C, vs control, P < 0.001), the “change of biofilm average thickness” value is −76.0 ± 4.8%. Besides, the “change of biofilm volume” value in [3] (10^−6 M, PA14, dynamic (flow cell), LB, 37°C, vs control, P < 0.001, CNP: ten samples from six experiments, BNP: six samples from two experiments) is listed as −80.3% ± 4.4%. Moreover, in [3] (10^−6 M, PA14, dynamic, confocal microscopy), the “number and mean size of mushroom-like structures in the biofilm” value was “reduction of the number and mean size of mushroom-like structures”. Besides, the “change of biofilm formation” value in data set [3] (BNP 10^−7 M, PA14 wild type, dynamic, P < 0.001, nine samples from three experiments) is −75.1% ± 9.9%. Moreover, the “whole ami operon transcriptional activity” value in [4] is “no significant effect”. Moreover, the “affinity for / interaction with AmiC, in words” value in data set [5] was “no affinity for AmiC”. The “change of biofilm formation in ΔamiC mutant” value in data set [6] is reported as −70.8% ± 12.1%. For the same molecule, the “intrabacterial cAMP” value in data set [7] is reported as “did not modify intrabacterial cAMP levels”. The “effect on P. aeruginosa virulence for Caenorhabditis elegans” value in [8] is on record as “without effect”. Besides, the “affinity for NPR-C” value in [9] is listed as “weak affinity”. Also, the “affinity for NPR-A” value in data set [10] is “strongly binds”.
Turning to `O=C1Nc2ccccc2C1=O` [isatin, indole-2,3-dione], the “effect of isatin alone on organization of the biofilm” value in data set [11] was “more irregular, with the presence of large water channels”. In data set [11] (two independent experiments), the “effect of isatin alone on biomass and thickness of the biofilm” value is “limited and nonsignificant increase”. In addition, in [5], the Kd was found to be 600 ± 200 µM. In data set [12], the “normal blood isatin concentration” value is 0.3 to 1.3 µM.

B1: osteocrin: specific NPR-C agonist, synthesized by J. Leprince (peptide, UniProt P61366 28-133, looked up)
Osteocrin: VDVTTTEAFDSGVIDVQSTPTVREEKSATDLTAKLLLLDELVSLENDVIETKKKRSFSGFGSPLDRLSAGSVDHKGKQRKVVDHPKRRFGIPMDRIGRNRLSNSRG
modifications: Osteocrin
For the molecule B1, the “affinity for / interaction with AmiC, in words” value in [5] is “very strong interaction”.
